≈ marks a conversion by molar mass, not a printed value.
What was measured:
P. aeruginosa DK2 [1] = experiment: Intracellular ROS detection; format: cell-based, Pseudomonas aeruginosa; details: alone and in combination with PB
Procedure, shortened: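 Drug-treated bacteria collected and suspended in DCFH-DA (final 10 μmol/L), then incubated 20 min at 37 ℃. Cells resuspended in LB, centrifuged 5000 rpm for 5 min and washed to remove free probe. Fluorescence read at 488 nm excitation and 525 nm emission.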

P. aeruginosa DK2 [2] = experiment: Time-kill assay; format: cell-based, Pseudomonas aeruginosa; details: for Effect on bacterial growth when used alone (time-kill): A22 10 or 20 μmol/L, PB 0.5 or 1 μg/mL
P. aeruginosa DK2 [3] = experiment: Intracellular NADH oxidase; format: cell-based, Pseudomonas aeruginosa
Procedure, shortened: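 Bacteria treated with compounds singly and in combination; 1 mL harvested at OD600 = 1.0. NOX activity measured with a commercial kit by its extraction method and expressed as relative activity.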

CYP3A4 = CYP3A4 (Homo sapiens, UniProt P08684); experiment: Human CYP450 inhibition assay; format: in vitro ADME
CYP3A4, sequence (P08684 whole entry): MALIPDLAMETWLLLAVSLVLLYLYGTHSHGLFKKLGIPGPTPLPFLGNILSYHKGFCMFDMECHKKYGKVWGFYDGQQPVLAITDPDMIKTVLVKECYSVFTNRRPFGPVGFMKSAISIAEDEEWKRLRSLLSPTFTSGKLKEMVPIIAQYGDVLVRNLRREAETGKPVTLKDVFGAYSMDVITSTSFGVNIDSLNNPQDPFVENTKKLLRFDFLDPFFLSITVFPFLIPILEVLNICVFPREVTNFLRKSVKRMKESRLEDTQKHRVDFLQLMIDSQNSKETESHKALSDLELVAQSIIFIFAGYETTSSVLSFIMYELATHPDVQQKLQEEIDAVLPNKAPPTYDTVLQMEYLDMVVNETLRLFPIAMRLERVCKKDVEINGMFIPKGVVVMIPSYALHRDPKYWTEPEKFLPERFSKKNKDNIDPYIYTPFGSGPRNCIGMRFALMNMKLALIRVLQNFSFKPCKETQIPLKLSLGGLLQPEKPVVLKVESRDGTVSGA

[4] = Stability in liver microsomes; format: in vitro ADME, human
P. aeruginosa DK2 [5] = experiment: Murine wound infection model; format: in vivo, BALB/c female mice; details: mouse
Procedure, shortened: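 Female mice, 6–8 weeks old and 20–22 g, were anesthetized with 4% chloral hydrate and shaved dorsally. A ~5 mm wound was made and inoculated with 30 μL DK2 (5 × 10^8 CFU). From 48 h post-infection, wounds received saline, polymyxin alone, or polymyxin plus test compound twice daily. Test compound was given in saline with 0.1% Tween 80 and polymyxin in saline. Wounds and body weight were monitored daily. Wound tissue was homogenized in sterile PBS and plated for CFU.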

CYP2D6 = CYP2D6 (Homo sapiens, UniProt P10635); experiment: Human CYP450 inhibition assay; format: in vitro ADME
CYP2D6, sequence (P10635 whole entry): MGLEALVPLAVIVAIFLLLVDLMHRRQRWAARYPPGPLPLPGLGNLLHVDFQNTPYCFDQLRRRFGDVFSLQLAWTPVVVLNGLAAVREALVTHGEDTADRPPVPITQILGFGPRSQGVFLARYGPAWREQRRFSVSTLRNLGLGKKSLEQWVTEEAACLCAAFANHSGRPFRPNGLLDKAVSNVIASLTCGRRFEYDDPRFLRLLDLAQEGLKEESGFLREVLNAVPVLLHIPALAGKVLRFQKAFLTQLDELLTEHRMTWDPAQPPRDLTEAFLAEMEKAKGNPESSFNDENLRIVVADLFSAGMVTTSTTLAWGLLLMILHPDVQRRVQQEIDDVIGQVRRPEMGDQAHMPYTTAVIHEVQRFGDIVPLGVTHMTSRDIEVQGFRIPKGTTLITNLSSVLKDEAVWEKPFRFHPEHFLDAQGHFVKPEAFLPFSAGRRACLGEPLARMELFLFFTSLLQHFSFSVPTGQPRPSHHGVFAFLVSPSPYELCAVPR

[6] = Stability in liver microsomes; format: in vitro ADME, mouse
P. aeruginosa DK2 [7] = experiment: MIC by micro broth dilution; format: cell-based, Pseudomonas aeruginosa; details: for MIC: Pseudomonas aeruginosa, DK2, 18 h, read-out: MIC, derivative alone, P. aeruginosa DK2, 18 h, 100% growth inhibition; for MIC, antibiotic alone: P. aeruginosa DK2
hERG potassium channels = hERG potassium channels (Homo sapiens, UniProt Q12809); experiment: hERG channel Qpatch assay; format: cell-based
hERG potassium channels, sequence (Q12809 whole entry): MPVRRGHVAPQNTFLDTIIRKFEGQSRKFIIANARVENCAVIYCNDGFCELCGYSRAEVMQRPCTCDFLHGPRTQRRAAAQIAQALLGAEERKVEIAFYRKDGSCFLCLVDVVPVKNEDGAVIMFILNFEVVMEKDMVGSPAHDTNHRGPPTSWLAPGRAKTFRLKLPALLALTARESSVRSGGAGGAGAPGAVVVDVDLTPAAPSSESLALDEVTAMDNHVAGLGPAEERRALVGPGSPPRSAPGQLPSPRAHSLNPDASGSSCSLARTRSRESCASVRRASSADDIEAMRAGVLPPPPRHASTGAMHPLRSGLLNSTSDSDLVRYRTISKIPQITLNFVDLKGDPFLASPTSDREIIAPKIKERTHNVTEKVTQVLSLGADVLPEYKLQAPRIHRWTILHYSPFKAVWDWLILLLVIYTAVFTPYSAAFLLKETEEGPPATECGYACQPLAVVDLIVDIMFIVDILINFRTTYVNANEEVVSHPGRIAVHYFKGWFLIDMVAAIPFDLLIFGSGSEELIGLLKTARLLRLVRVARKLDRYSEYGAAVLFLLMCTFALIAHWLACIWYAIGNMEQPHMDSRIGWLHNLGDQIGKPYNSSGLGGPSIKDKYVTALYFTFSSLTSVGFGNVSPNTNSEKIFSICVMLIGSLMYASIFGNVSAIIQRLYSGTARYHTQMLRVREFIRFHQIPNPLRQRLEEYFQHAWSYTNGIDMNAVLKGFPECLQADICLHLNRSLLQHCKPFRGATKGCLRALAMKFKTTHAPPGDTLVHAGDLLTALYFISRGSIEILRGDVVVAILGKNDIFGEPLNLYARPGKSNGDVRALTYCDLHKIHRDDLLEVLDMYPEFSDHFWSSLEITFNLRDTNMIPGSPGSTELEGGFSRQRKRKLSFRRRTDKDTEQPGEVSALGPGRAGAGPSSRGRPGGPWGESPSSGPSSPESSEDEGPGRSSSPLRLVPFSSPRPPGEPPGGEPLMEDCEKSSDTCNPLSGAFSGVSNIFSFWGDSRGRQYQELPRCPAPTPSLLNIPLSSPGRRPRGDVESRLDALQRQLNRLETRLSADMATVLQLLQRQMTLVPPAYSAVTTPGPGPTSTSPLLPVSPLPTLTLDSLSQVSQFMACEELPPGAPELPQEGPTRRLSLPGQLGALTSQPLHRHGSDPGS

HUVEC = experiment: Mammalian cytotoxicity, CCK8; format: cell-based; details: Homo sapiens, 24 h, read-out: HUVEC IC50, CCK8, 1 day incubation
Procedure, shortened: (§1)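 Cells seeded at 10,000 per well in medium with 10% serum. Serially diluted compound added 24 h later and incubated 1 day. Viability measured with CCK8 reagent per kit instructions and expressed as percent of vehicle-treated cells (set to 100).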

P. aeruginosa DK2 [8] = experiment: Oxidative stress; format: cell-based, Pseudomonas aeruginosa; details: PB 0.25 or 0.5 μg/mL; 15 or A22 4 or 8 μg/mL, with or without PB
Procedure, shortened: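 Culture diluted to 0.01 and treated with compounds. At OD600 1.0, 3 mL collected, washed in 1 mL PBS, then resuspended in PBS with 0.2 mol/L H2O2 and shaken 15 min at 37 ℃. Suspensions diluted 10^1–10^7 in PBS, 5 μL spotted onto LB agar, and incubated 37 ℃ for 1–2 days before colony counting.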

P. aeruginosa PAO1 = experiment: C. elegans liquid medium killing and rescue assay; format: in vivo, Caenorhabditis elegans
P. aeruginosa DK2 [9] = experiment: Biofilm production assay; format: cell-based, Pseudomonas aeruginosa
Procedure, shortened: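 Overnight LB culture (37 ℃, 200 rpm) diluted to OD600 0.01 and treated with compound alone or with polymyxin B. Cells inoculated 1:100 into CPG medium and grown 24 h at 37 ℃, then stained 30 min with 0.1% crystal violet. After water rinses and 1 h air drying, dye solubilised in 95% ethanol; OD570 read. For imaging, coverslip biofilms washed with PBS (pH 7.2), dried 60 ℃ 30 min, stained 15 min with acridine orange/ethidium bromide and examined by confocal microscopy.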

CYP2C19 = CYP2C19 (Homo sapiens, UniProt P33261); experiment: Human CYP450 inhibition assay; format: in vitro ADME; details: Inhibition for CYP isoforms IC50, 2C19, human liver microsomes, 40 min
CYP2C19, sequence (P33261 whole entry, canonical isoform): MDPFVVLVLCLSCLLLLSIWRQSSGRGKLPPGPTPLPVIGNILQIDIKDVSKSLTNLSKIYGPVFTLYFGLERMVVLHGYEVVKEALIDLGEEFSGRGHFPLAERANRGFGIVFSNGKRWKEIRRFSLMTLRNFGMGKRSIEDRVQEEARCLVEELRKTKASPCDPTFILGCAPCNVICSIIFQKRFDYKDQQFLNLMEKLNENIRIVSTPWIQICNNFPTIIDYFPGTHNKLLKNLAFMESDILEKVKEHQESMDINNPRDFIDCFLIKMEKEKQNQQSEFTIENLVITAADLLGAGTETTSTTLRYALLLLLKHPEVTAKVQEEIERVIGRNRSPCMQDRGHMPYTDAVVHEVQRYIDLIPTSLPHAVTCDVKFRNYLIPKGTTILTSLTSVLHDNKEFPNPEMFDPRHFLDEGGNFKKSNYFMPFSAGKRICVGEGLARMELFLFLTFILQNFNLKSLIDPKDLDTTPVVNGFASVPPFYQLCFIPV

CYP1A2 = molecular target: T1, CYP1A2 (Homo sapiens, UniProt P05177); experiment: Human CYP450 inhibition assay; format: in vitro ADME
T1 sequence (P05177 1-516): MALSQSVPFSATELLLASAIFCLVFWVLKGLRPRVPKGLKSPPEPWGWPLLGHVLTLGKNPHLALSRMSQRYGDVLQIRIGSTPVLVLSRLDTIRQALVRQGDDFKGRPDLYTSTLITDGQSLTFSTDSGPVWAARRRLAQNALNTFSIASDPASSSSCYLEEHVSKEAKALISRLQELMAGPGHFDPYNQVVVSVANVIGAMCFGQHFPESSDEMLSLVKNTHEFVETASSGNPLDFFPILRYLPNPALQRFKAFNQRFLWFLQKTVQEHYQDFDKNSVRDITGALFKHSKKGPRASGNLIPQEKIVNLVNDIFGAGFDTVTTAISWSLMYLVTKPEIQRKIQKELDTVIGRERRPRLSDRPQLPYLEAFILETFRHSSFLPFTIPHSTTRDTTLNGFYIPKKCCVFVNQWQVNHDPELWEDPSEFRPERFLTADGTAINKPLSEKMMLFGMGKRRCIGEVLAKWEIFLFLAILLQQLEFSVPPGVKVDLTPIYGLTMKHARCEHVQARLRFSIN

Water solubility assay = format: physicochemical; details: thermodynamic from solid
Procedure, shortened: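 Standard curve made from methanol solutions (0.56–0.0011 mg/mL) using HPLC UV peak area at 254 nm. Excess solid stirred in water for 24 h to give a […] solution, then analysed by HPLC at 254 nm. Solubility calculated from the standard curve.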

293 T = experiment: Mammalian cytotoxicity, CCK8; format: cell-based; details: Homo sapiens, HEK-293T, 24 h, read-out: 293 T IC50, CCK8, 1 day incubation
Procedure, shortened: as §1

P. aeruginosa DK2 [10] = experiment: Bacterial ATP level assay; format: cell-based, Pseudomonas aeruginosa
Procedure, shortened: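 Cells treated with compounds singly and in combination and harvested at OD600 = 1.0 (2 mL), centrifuged, then extraction solution added. Lysed by sonication in an ice bath; extract kept on ice. Absorbance read at 340 nm at 10 s and again after 3 min at 25 ℃ using a commercial ATP kit. ATP expressed relative to control.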

[11] = Plasma protein binding assay; format: in vitro ADME; details: human
Procedure, shortened: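 Equilibrium dialysis: compound-spiked plasma placed on the donor side, blank buffer on the receiver side, 5 h at 37 ℃; T0 plasma samples also taken. Donor and receiver aliquots matrix-matched with the opposite matrix. Quenched with acetonitrile containing internal standard, vortexed, centrifuged 4000×g 10 min, and supernatant diluted with water. Analysed by LC–MS/MS alongside reference compounds.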

CYP2C9 = CYP2C9 (Homo sapiens, UniProt P11712); experiment: Human CYP450 inhibition assay; format: in vitro ADME
CYP2C9, sequence (P11712 whole entry): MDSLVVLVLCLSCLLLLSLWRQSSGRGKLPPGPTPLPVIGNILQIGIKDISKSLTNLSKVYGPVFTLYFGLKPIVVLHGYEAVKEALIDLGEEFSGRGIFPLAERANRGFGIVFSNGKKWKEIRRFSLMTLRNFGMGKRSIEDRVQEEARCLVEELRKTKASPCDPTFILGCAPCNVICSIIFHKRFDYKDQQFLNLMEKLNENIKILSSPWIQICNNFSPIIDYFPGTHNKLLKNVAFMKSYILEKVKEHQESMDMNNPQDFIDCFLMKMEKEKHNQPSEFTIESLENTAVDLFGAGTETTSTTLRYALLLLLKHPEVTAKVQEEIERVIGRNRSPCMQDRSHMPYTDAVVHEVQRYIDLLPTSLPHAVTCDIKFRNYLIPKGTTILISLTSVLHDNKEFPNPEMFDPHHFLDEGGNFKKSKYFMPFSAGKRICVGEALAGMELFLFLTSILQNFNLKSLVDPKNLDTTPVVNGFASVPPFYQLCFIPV

CYP2B6 = molecular target: T2, CYP2B6 (Homo sapiens, UniProt P20813); experiment: Human CYP450 inhibition assay; format: in vitro ADME
T2 sequence (P20813 1-491): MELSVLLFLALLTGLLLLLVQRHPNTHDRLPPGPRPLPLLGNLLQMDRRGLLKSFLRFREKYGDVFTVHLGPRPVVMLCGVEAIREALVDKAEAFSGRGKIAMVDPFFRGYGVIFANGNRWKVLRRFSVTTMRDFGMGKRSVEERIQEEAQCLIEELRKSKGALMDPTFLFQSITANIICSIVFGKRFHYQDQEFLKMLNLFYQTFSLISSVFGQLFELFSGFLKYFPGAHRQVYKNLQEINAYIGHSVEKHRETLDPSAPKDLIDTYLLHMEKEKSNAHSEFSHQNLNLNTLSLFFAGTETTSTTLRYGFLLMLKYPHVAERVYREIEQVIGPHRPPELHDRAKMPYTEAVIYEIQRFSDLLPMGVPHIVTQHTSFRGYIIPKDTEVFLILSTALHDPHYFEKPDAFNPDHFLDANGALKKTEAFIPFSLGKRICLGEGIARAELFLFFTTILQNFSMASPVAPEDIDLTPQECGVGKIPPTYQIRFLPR

CYP2C8 = molecular target: T3, CYP2C8 (Homo sapiens, UniProt P10632); experiment: Human CYP450 inhibition assay; format: in vitro ADME
T3 sequence (P10632 1-490): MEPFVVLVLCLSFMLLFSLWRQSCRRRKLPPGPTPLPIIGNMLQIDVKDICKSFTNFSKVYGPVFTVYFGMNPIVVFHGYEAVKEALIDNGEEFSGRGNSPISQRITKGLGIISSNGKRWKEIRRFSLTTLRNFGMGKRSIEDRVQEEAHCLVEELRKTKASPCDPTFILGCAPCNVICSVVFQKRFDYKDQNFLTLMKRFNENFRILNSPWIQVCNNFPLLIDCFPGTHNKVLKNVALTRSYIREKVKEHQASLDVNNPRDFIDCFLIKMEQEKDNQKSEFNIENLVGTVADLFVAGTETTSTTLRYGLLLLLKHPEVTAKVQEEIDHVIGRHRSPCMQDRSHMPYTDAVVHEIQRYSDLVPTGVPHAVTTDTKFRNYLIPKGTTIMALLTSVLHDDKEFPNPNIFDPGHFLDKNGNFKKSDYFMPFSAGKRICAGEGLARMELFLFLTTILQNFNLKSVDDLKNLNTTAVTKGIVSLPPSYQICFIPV

P. aeruginosa DK2 [12] = experiment: Resistance assay by serial passaging; format: cell-based, Pseudomonas aeruginosa; details: passaged with PB alone (64 μg/mL); start 256 μg/mL

O=C(Nc1ccc(C(F)(F)F)cc1C(F)(F)F)c1cc(F)ccc1O [A22]
ROS levels (P. aeruginosa DK2 [1]): significantly elevating ROS levels
Time of complete inhibition of bacterial growth (P. aeruginosa DK2 [2]; A22 10 μmol/L with PB 1 μg/mL): 36 h
Time of complete inhibition of bacterial growth (P. aeruginosa DK2 [2]; A22 20 μmol/L with PB 1 μg/mL): 24 h
Effect on bacterial growth when used alone (time-kill) (P. aeruginosa DK2 [2]): neither A22 (10 μmol/L = 3.67 μg/mL, or 20 μmol/L = 7.34 μg/mL) nor PB (0.5 or 1 μg/mL) significantly affected bacterial growth
Time of first substantial reduction in CFUs (P. aeruginosa DK2 [2]; A22 combined with PB): 2 h
NOX activity, compound alone (P. aeruginosa DK2 [3]): significantly increased
NOX activity, in combination with PB (P. aeruginosa DK2 [3]): further significant increase
IC50 (CYP3A4): > 33 µM
HLM Remaining (t = 1 h) ([4]; human liver microsomes): 23.96%
half-life ([4]; human, liver microsomes, pH 7.4): 29.1 min
Bacterial load in infected wounds, combination (P. aeruginosa DK2 [5]; A22 10 mg/kg and PB 1 mg/kg, versus control and monotherapy): significantly reduced bacterial loads in the infected wounds
Bacterial load in infected wounds, monotherapy (P. aeruginosa DK2 [5]; A22 10 mg/kg or PB 1 mg/kg, after 7 days of treatment): neither A22 monotherapy (10 mg/kg) nor PB monotherapy (1 mg/kg) exhibited significant antibacterial effects
IC50 (CYP2D6): 1.88 µM
MLM Remaining (t = 1 h) ([6]; mouse liver microsomes): 46.31%
half-life ([6]; mouse, liver microsomes, pH 7.4): 54.4 min
MIC (P. aeruginosa DK2 [7]): > 1000 µM
IC50 (hERG potassium channels): 6.94 µM
IC50 (HUVEC): > 150 µM
CFU under oxidative stress (H2O2) (P. aeruginosa DK2 [8]): significantly reduced CFU
Survival of PAO1-infected worms, combination (P. aeruginosa PAO1; 8 μg/mL A22 and 8 μg/mL PB): synergistically extended the lifespan of the worms
Survival of PAO1-infected worms, monotherapy (P. aeruginosa PAO1; C. elegans N2 infected with P. aeruginosa PAO1): neither A22 nor PB had significant therapeutic effects
Inhibitory effect on biofilm formation, combination (P. aeruginosa DK2 [9]; 8 μg/mL A22 with 0.25 or 0.5 μg/mL PB): significantly enhanced
Biofilm formation, A22 alone (P. aeruginosa DK2 [9]; 4 and 8 μg/mL, crystal violet and CLSM): potent inhibitory activity against biofilm formation
IC50 (CYP2C19): 20.5 µM
IC50 (CYP1A2): 6.13 µM
solubility at 24 h (Water solubility assay): 4 µg/mL (≈ 10.9 µM)
IC50 (293 T): > 150 µM
ATP levels, monotherapy (P. aeruginosa DK2 [10]): reduced ATP levels
Reduction in ATP levels, combined with PB (P. aeruginosa DK2 [10]): even more pronounced
fraction unbound at 5 h [11]: 0.0206
IC50 (CYP2C9): 0.29 µM
IC50 (CYP2B6): > 33 µM
IC50 (CYP2C8): 2.61 µM

Colistin [reference compound]
MIC, antibiotic alone (P. aeruginosa DK2 [7]): > 256 µg/mL

Polymyxin B [reference compound]
Effect on bacterial growth when used alone (time-kill) (P. aeruginosa DK2 [2]): neither A22 (10 μmol/L = 3.67 μg/mL, or 20 μmol/L = 7.34 μg/mL) nor PB (0.5 or 1 μg/mL) significantly affected bacterial growth
MIC of PB after 14 generations (P. aeruginosa DK2 [12]): 1024 µg/mL
MIC, antibiotic alone (P. aeruginosa DK2 [7]): 256 µg/mL
CFU under oxidative stress (H2O2) (P. aeruginosa DK2 [8]): did not reduce CFU

O=C(Nc1ccc([N+](=O)[O-])cc1O)c1cc(F)ccc1O [A20]
MIC (P. aeruginosa DK2 [7]): 50 to 100 µM (≈ 14.6 to 29.2 µg/mL)

O=C(Nc1ccc([N+](=O)[O-])cc1C(F)(F)F)c1cc(F)ccc1O [A25]
MIC (P. aeruginosa DK2 [7]): 50 to 100 µM (≈ 17.2 to 34.4 µg/mL)

O=C(NNc1ccc([N+](=O)[O-])cc1Cl)c1cc(F)ccc1O [A3]
MIC (P. aeruginosa DK2 [7]): 50 to 100 µM (≈ 16.3 to 32.6 µg/mL)
